FLuc act counter – firefly luciferase counter-screen for stimulation assays; P08659; ATPlite luciferase biochemical, luminescence, 10 min; 0 = ATP-free wells, 1 = DMSO control; activation factor at 10 µM; 200,000 tested, under 10 active;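 active means luciferase activation factor, scaled between plate controls, of at least 2 with compound at 10 µM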
Target sequence (P08659 whole entry, looked up): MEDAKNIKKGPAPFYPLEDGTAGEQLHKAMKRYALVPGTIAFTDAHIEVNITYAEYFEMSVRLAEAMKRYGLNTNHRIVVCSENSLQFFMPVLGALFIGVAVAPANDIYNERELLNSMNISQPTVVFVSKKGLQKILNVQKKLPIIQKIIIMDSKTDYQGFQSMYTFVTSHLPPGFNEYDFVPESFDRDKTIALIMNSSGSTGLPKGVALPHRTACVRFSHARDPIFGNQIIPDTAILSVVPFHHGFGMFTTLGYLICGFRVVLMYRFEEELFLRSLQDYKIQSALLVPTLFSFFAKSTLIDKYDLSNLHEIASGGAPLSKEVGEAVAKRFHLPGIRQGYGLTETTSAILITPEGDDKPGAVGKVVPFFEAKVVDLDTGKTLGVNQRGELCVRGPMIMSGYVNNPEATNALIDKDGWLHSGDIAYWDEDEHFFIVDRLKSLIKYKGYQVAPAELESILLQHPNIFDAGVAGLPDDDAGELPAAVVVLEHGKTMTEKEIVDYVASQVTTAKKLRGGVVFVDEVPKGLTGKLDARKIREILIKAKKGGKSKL
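System: Luciferase/luciferin detection reagent, cell-free biochemical luciferase assay | Medium: PBS buffer for ATP | Dosing: Test compounds dosed from 2 mM stocks in 100% DMSO | Timing: 10 min at ambient temperature | Signal: Luminescence measurement of luciferase light output | Evaluation: Luciferase activation, seen as luminescence increase over controls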
APP 5'UTR act – activates APP 5'UTR luciferase reporter; activation, % at 2 µM; SH-SY5Y APP 5'UTR luciferase reporter, luminescence; zero percent = DMSO vehicle wells; 190,000 compounds, 1% hits;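 active means activation above a set limit, based on mean plus 3 SD of controls, cut at about 140% in these data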
PPC-1+TRAIL kill – compounds killing PPC-1 cancer cells with TRAIL present (potentiator screen, no TRAIL-free arm); AID 1443; PPC-1 cells + TRAIL, ATPLite viability luminescence; 220,000 compounds, 0.41% hits; cell killing (% activity), % at 4 µM or 5 µM;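 active means cell killing above 50% in the first pass at 4 µM, then a duplicate retest at 5 µM averaging 50% or more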;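 further: plate controls were cells with TRAIL plus DMSO for no effect and medium-only wells lacking cells for full effect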
C8 TRAIL sens – caspase-8 TRAIL sensitization; NB7+C8 cells + TRAIL, ATPlite viability luminescence; inhibition (viability loss, TRAIL sensitization), % at 10 µM; 360,000 compounds, 1% hits; AID 624354;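 active means compounds causing at least 50% loss of cell viability in the single-dose screen, relative to plate controls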
NF-kB expr up – NF-kB expression increase, human neuronal cells; AID 1239; fold change at 12.5 µM; 190,000 compounds, 1.6% hits; NF-kB reporter expression; hits give high values; in the data active means fold change above about 3.3
FLuc inh counter – Photinus pyralis luciferase inhibition counter-screen | 200,000 compounds, 1.5% hits | inhibition, % at 10 µM | P08659 | ATPLite firefly luciferase biochemical luminescence, 10 min | AID 1006;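 active means inhibition above about 50% when tested at 10 µM, limit read from the data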
* = called active by the depositor; / = no result given; ! = a repeat was not active. This is a sample that favours compounds with a hit; in the whole collection about 2.2% have one here.

SMILES	FLuc act counter	APP 5'UTR act	PPC-1+TRAIL kill	C8 TRAIL sens	NF-kB expr up	FLuc inh counter
CC(=O)N(Cc1ccc(F)cc1)C1=C(NCCc2ccccc2)C(=O)c2ccccc2C1=O	1	-44.5	47.5	89.4*	0.15	-1.6
O=C(NC1CCCCC1)c1noc2c1CCCCC2	0.8	131.3	8.7	34.7	1.42	22.3
Cn1ccnc1SCC(=O)Nc1ccc2ccccc2c1	0.7	104.7	27.6	2.7	4.38*	33.9
CCN(CC)c1ccc(C(=S)NC2CCCCC2)cc1	0.9	27.3	3.4	2.7	1.29	7.1
O=C(c1ccc(Cl)c(Cl)c1)N1CCN(c2ccccn2)CC1	/	/	/	-7.5	/	/
C(=N\Nc1nc2ccccc2[nH]1)/c1ccncc1	0.7	9.8	33.3	8.5	1.06	26.9
COc1ccc(NC(=O)c2ccc3c(c2)OCO3)cc1Cl	0.4	137.7*	40.7	35.4	4.97*	61.0*
CCC(=NCc1ccco1)c1c(C(F)(F)F)[nH]n(-c2nc3ccccc3s2)c1=O	0.8	17.0	18.0	23.7	0.49	18.5
O=C(O)COn1c(-c2ccccc2)nc2ccc(Cl)cc21	0.3	7.5	48.7	5.1	1.67	68.5*
COc1ccc(N2CCN(C(=O)C(=O)c3cn(CC(=O)N4CCCC4)c4ccccc34)CC2)cc1	/	/	/	5.9	/	/
Fc1ccccc1OCCSc1nnnn1-c1ccccc1	0.9	161.9*	25.2	-10.2	6.65*	13.2
Cc1nc2cc(NC(=O)c3ccc(Br)s3)ccc2s1	/	/	/	62.8*	/	/
COc1ccc(C(=O)O/N=C(/c2ccccc2)c2ccncc2)cc1	0.9	16.4	14.9	-10.7	1.4	9.0
CCc1nc2c(OCc3ccccc3)cccn2c1N(C)C(=O)c1ccc2c(c1)OCO2	/	/	/	19.2	/	/
CCn1cnc2cc(NC(=O)c3ccc(C)cc3)ccc21	/	/	/	5.2	/	/
COc1ccc(C(=O)O/N=C(\C)c2ccccc2)cc1	0.1	-3.4	6.8	7.6	1.35	90.3*
O=C(O)c1cc(-c2ccco2)nc2ccccc12	0.9	-4.3	1.5	-2.9	1.25	7.5
O=C(/C=C/c1cccc(F)c1)N1CCc2ccccc21	0.4	199.8*	43.2	64.4*	0.98	62.1*
Cc1cc(C)cc(-n2c(C)cc(/C=N\NC(=O)COc3cccc4cccnc34)c2C)c1	1.1	15.7	3.1	-0.9	0.49	-7.9
C=CCOc1ccccc1CN(C(=O)CCl)c1ccc2c(c1)OCO2	/	/	/	95.8*	/	/
O=c1cc(-c2ccc3c(c2)OCCO3)oc2ccc(Cl)cc12	0.5	213.8*	14.4	47.5	7.15*	50.5*
O=[N+]([O-])c1ccc2nc(-c3ccccc3)n(OCc3ccc(Cl)cc3)c2c1	1	39.7	19.4	13.6	5.11*	4.0
O=[N+]([O-])c1ccc(F)cc1OCc1nc(-c2cccs2)no1	0.8	155.8*	14.6	-17.0	6.39*	24.5
CCSc1nnc(Nc2ccc(C)cc2)s1	0.7	70.1	5.8	3.7	3.42*	26.3
CC(=O)N1CCC(C(=O)N2c3ccccc3N=C(c3ccc4c(c3)OCO4)C2C(=O)Nc2c(C)cccc2C)CC1 (stereo not given)	/	/	/	-6.9	/	/
SMILES	FLuc act counter	APP 5'UTR act	PPC-1+TRAIL kill	C8 TRAIL sens	NF-kB expr up	FLuc inh counter
COC(=O)Cc1ccc(NC(=O)c2ccc(C)c(C)c2)cc1	0.6	21.2	14.3	26.8	3.92*	38.3
Cc1nc2c(C(=O)Nc3ccc(N4CCCC(O)C4)cc3)snc2c(=O)[nH]1 (stereo not given)	/	/	-3.7	20.2	/	/
CC(=O)c1cccc(NC(=O)Nc2ccc(C(=O)N3CCCC3)cc2)c1	0.4	22.3	19.5	24.6	1.09	60.8*
O=C(N/N=C/c1cccc([N+](=O)[O-])c1)c1cc(-c2ccccc2)nc2ccccc12	1.1	6.5	23.9	21.1	1.09	-10.2
CN1CCN(Cc2nc3ccccc3c(=O)n2Cc2nc(-c3ccc4ccccc4c3)cs2)CC1	1	-1.8	-3.1	77.2*!	15.9*	-3.7
Cc1ccc2nc(-c3ccc4c(c3)NC(=O)CO4)cn2c1	/	/	48.0	32.9	/	/
O=C(NC(=S)Nc1ccc(Br)cn1)c1cccs1	0.3	195.1*	16.7	65.3*	3.97*	71.6*
COC(=O)c1ccccc1NC(=O)COc1ccccc1[N+](=O)[O-]	1	10.2	/	1.7	0.73	-0.5
COC(=O)[C@]12CCCCC=C1N(Cc1ccco1)C(=O)[C@H](CC(=O)NCCCN1CCCC1=O)C2	/	/	/	20.4	/	/
CCCNC(=O)C1(C)CCCN(Cc2cccc(C#N)c2)C1 (stereo not given)	/	/	/	-17.7	/	/
Cc1ccoc1C(=O)Nc1ccc2ccccc2c1	/	/	/	53.5*	/	/
Cc1ccc(OCC(=O)NC(=S)Nc2ccccn2)c(Br)c1	/	/	/	83.7*	/	/

Bioassay records (PubChem)
